According to ChEMBL document CHEMBL1157292, “(+)-agelasine D: improved synthesis and evaluation of antibacterial and cytotoxic activities” (J Nat Prod, 2006):
Values after ≈ are worked out from the molar mass of the structure shown. Active and inactive are the calls of the source. The rule behind the calls is not given here.

Key:
[1] = system: Bacteroides thetaiotaomicron; assay: Antibacterial activity against Bacteroides thetaiotaomicron DSM 2255 by standard broth microdilution technique; format: functional
Summary of the method: (§1)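 Strains kept at -80 °C and grown on blood agar at 35 °C for 24 h before testing. DMSO stocks were serially 2-fold diluted in reduced Wilkins-Chalgren broth to final 0.125–32 μg/mL. Colony suspension was set to 0.5 McFarland and diluted 1:10 (~1.5 × 10⁷ CFU/mL); 10 μL was added per well, in triplicate. Incubated anaerobically at 35 °C for 48 h. MIC was the lowest concentration without visible growth. Tests were repeated at least once.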

Bacteroides fragilis = assay: Antibacterial activity against Bacteroides fragilis DSM 2151 by standard broth microdilution technique; format: functional; summary of the method: as §1
[2] = Cytotoxicity against human RPMI 8226/s cells after 72 hrs by fluorometric microculture cytotoxicity assay; format: functional, cell-based; conditions: RPMI8226/S
Summary of the method: (§2)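 FMCA method: compounds dissolved in 10% DMSO were tested at 10 concentrations, 0.15625–80 μM, each in triplicate. Plates included solvent, medium, Triton X-100 and PBS controls. Cells were exposed for 72 h, washed with PBS, and incubated with FDA for 40 min. Fluorescence, proportional to living cells, gave a survival index at each concentration. Values are mean ± SEM of triplicates, fitted by nonlinear regression.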

[3] = Cytotoxicity against human CEM/s cells after 72 hrs by fluorometric microculture cytotoxicity assay; format: functional, cell-based; summary of the method: as §2
ACHN [4] = assay: (§3) Cytotoxicity against multidrug-resistant human ACHN cells after 72 hrs by fluorometric microculture cytotoxicity assay; format: functional, cell-based; summary of the method: as §2
Enterococcus faecalis = assay: Antibacterial activity against Enterococcus faecalis by standard broth microdilution technique; format: functional
Summary of the method: (§4)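 Exponential-phase cultures were diluted to a final inoculum of 1 × 10⁶ CFU/mL and mixed 1:1 with serial dilutions made in double-distilled water. Medium was 2% bactopeptone water for S. aureus, E. coli and P. aeruginosa, and brain heart infusion broth for E. faecalis and S. pyogenes. Incubated at 37 °C overnight. MIC was the lowest concentration without visible growth. Gentamycin served as internal control.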

U-937/GTB [5] = assay: Cytotoxicity against human U937 GTB cells after 72 hrs by fluorometric microculture cytotoxicity assay; format: functional, cell-based; summary of the method: as §2
Pseudomonas aeruginosa = assay: Antibacterial activity against Pseudomonas aeruginosa ATCC 27853 by standard broth microdilution technique; format: functional; summary of the method: as §4
[6] = system: Mycobacterium tuberculosis; assay: Antibacterial activity against Mycobacterium tuberculosis by standard broth microdilution technique; format: functional
Escherichia coli = assay: Antibacterial activity against Escherichia coli ATCC 25922 by standard broth microdilution technique; format: functional; summary of the method: as §4
Staphylococcus aureus = assay: Antibacterial activity against Staphylococcus aureus ATCC 25923 by standard broth microdilution technique; format: functional; summary of the method: as §4
Streptococcus pyogenes = assay: Antibacterial activity against Streptococcus pyogenes ATCC 19615 by standard broth microdilution technique; format: functional; summary of the method: as §4
L1210 = assay: Cytotoxicity against mouse L1210 cells; format: functional, cell-based
ACHN [7] = assay: as §3; format: functional, cell-based; summary of the method: as §2; remark: listed apart in the source
CEM/s = assay: Cytotoxicity against human CEM/s cells at 80 uM after 72 hrs by fluorometric microculture cytotoxicity assay; format: functional, cell-based; summary of the method: as §2
U-937/GTB [8] = assay: Cytotoxicity against human U937 GTB cells at 80 uM after 72 hrs by fluorometric microculture cytotoxicity assay; format: functional, cell-based; summary of the method: as §2
Homo sapiens = species on record: Homo sapiens; assay: Cytotoxicity against human RPMI 8226/s cells at 80 uM after 72 hrs by fluorometric microculture cytotoxicity assay; format: functional, cell-based; summary of the method: as §2

SMILES	MIC [1]	MIC (Bacteroides fragilis)	IC50 [2]	IC50 [3]	IC50 (ACHN [4])	IC50 (U-937/GTB [5])	MIC [6]	MIC (Escherichia coli)	MIC (Staphylococcus aureus)	further results
Cc1ncc([N+](=O)[O-])n1CCO [METRONIDAZOLE]	1 µg/mL (≈ 5.84 µM)	0.5 µg/mL (≈ 2.92 µM)	–	–	–	–	–	–	–	–
COc1cccc2c1C(=O)c1c(O)c3c(c(O)c1C2=O)C[C@@](O)(C(=O)CO)C[C@@H]3O[C@H]1C[C@H](N)[C@H](O)[C@H](C)O1 [DOXORUBICIN]	–	–	0.13 µM	0.18 µM	–	–	–	–	–	–
C=C1CC[C@H]2C(C)(C)CCC[C@]2(C)[C@H]1CC/C(C)=C/Cn1c[n+](C)c2nc[n-]/c(=N\OC)c21	4 µg/mL (≈ 8.86 µM)	4 µg/mL (≈ 8.86 µM)	0.2 µM	2.33 µM	8.01 µM	1.03 µM	> 6.25 µg/mL	8 µg/mL (≈ 17.7 µM)	2 µg/mL (≈ 4.43 µM)	MIC (Enterococcus faecalis): 8 µg/mL (≈ 17.7 µM); MIC (Pseudomonas aeruginosa): 32 µg/mL (≈ 70.8 µM); MIC (Streptococcus pyogenes): 2 µg/mL (≈ 4.43 µM)
C=C1CC[C@H]2C(C)(C)CCC[C@]2(C)[C@H]1CC/C(C)=C/Cn1c[n+](C)c2ncnc(N)c21.[Cl-]	8 µg/mL	16 µg/mL	3.7 µM	4.68 µM	25 µM	5.59 µM	> 6.25 µg/mL	8 µg/mL	1 µg/mL	MIC (Enterococcus faecalis): 8 µg/mL; MIC (Pseudomonas aeruginosa): 16 µg/mL; MIC (Streptococcus pyogenes): 2 µg/mL
C/C(=C\Cn1c[n+](C)c2ncnc(N)c21)CC[C@@]1(C)[C@H](C)CC[C@@]2(C)C(COC(=O)c3cc(Br)c[nH]3)=CCC[C@@H]12	–	–	–	–	–	–	–	–	–	IC50 (L1210): 4.8 µM
CC(=O)O[C@H]1C(=O)[C@@]2(C)[C@H]([C@H](OC(=O)c3ccccc3)[C@]3(O)C[C@H](OC(=O)[C@H](O)[C@@H](NC(=O)c4ccccc4)c4ccccc4)C(C)=C1C3(C)C)[C@]1(OC(C)=O)CO[C@@H]1C[C@@H]2O [PACLITAXEL]	–	–	0.007 µM	0.007 µM	–	–	–	–	–	–
CO[C@H]1/C=C/O[C@@]2(C)Oc3c(C)c(O)c4c(O)c(c(/C=N/N5CCN(C)CC5)c(O)c4c3C2=O)NC(=O)/C(C)=C\C=C\[C@H](C)[C@H](O)[C@@H](C)[C@@H](O)[C@@H](C)[C@H](OC(C)=O)[C@@H]1C [RIFAMPIN]	–	–	–	–	–	–	0.25 µg/mL (≈ 0.304 µM)	–	–	–
C=C1CC[C@H]2C(C)(C)CCC[C@]2(C)[C@H]1CC/C(C)=C/Cn1c[n+](C)c2nc[n-]/c(=N\OC(C)(C)C)c21	4 µg/mL (≈ 8.1 µM)	4 µg/mL (≈ 8.1 µM)	> 80 µM	> 80 µM	> 80 µM	> 80 µM	3.13 µg/mL (≈ 6.34 µM)	32 µg/mL (≈ 64.8 µM)	6 µg/mL (≈ 12.2 µM)	Activity (ACHN [7]): inactive; Activity (CEM/s): inactive; Activity (U-937/GTB [8]): inactive; Activity (Homo sapiens): inactive
